Columns and labels:
Mus musculus [1] = assay: Analgesic activity in albino mouse assessed as decrease in acetic acid-induced writhing at 8.45 mg/kg, po administered 1 hr prior to acetic acid challenge relative to control; format: functional
How it was run: (§1)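 Albino mice of either sex, 18–22 g, six per group. Test agents suspended in saline with a few drops of Tween 80 and given by oral stomach tube; controls handled identically without drug. After 1 h, 0.3 ml of 1% acetic acid ip. Writhing contractions counted for 30 min, starting 5 min after injection. % protection versus control mean; mean ± SEM; one-way ANOVA with post hoc test.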

Rattus norvegicus [2] = assay: Antiinflammatory activity in albino rat assessed as inhibition of carrageenan-induced paw edema at 0.029 mmol/kg, po after 2 hrs relative to control; format: functional
How it was run: (§2)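 Adult albino rats of either sex, 120–150 g, six per group. Compounds at 0.029 mmol/kg suspended in saline with a few drops of Tween 80 and given by oral stomach tube. After 1 h, 0.1 ml of freshly prepared 1% carrageenan in saline injected subplantar into the right hind paw. Paw thickness measured at 1–4 h; % edema inhibition versus control; mean ± SEM; ANOVA.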

Rattus norvegicus [3] = assay: Antiinflammatory activity in albino rat assessed as inhibition of carrageenan-induced paw edema at 0.029 mmol/kg, po after 4 hrs relative to indomethacin; format: functional
How it was run: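 Rat carrageenan paw edema: oral 0.029 mmol/kg in saline/Tween 80, 1 h before subplantar 0.1 ml 1% carrageenan into the right hind paw; six rats per group. Potency is % inhibition of the test compound divided by % inhibition of indomethacin at 4 h.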

Rattus norvegicus [4] = assay: Antiinflammatory activity in albino rat assessed as inhibition of carrageenan-induced paw edema at 0.029 mmol/kg, po after 4 hrs relative to control; format: functional; how it was run: as §2
Rattus norvegicus [5] = assay: Antiinflammatory activity in albino rat assessed as inhibition of carrageenan-induced paw edema at 0.029 mmol/kg, po after 3 hrs relative to control; format: functional; how it was run: as §2
Rattus norvegicus [6] = assay: Gastrointestinal toxicity in albino rat assessed as ulcerogenic index at 0.029 mmol/kg, po after 5 hrs; format: organism-based; details: in vivo
How it was run: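 Adult albino rats of either sex (120–150 g), 6 per group, got the test compounds orally by stomach tube as a suspension in saline with a few drops of tween 80. They were the same rats used in the carrageenan paw-edema test. Stomachs were then opened along the great curvature and examined for lesions or bleeding. Ulceration was recorded as the number of rats with ulcers out of 6.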

Rattus norvegicus [7] = assay: Antiinflammatory activity in albino rat assessed as inhibition of carrageenan-induced paw edema at 0.029 mmol/kg, po after 1 hr relative to control; format: functional; how it was run: as §2
Mus musculus [8] = assay: Analgesic activity in albino mouse assessed as decrease in acetic acid-induced writhing at 10.45 mg/kg, po administered 1 hr prior to acetic acid challenge relative to control; format: functional; how it was run: as §1
Mus musculus [9] = assay: Analgesic activity in albino mouse assessed as decrease in acetic acid-induced writhing at 8.94 mg/kg, po administered 1 hr prior to acetic acid challenge relative to control; format: functional; how it was run: as §1
Mus musculus [10] = assay: Analgesic activity in albino mouse assessed as decrease in acetic acid-induced writhing at 7.63 mg/kg, po administered 1 hr prior to acetic acid challenge relative to control; format: functional; how it was run: as §1
Mus musculus [11] = assay: Analgesic activity in albino mouse assessed as decrease in acetic acid-induced writhing at 8.59 mg/kg, po administered 1 hr prior to acetic acid challenge relative to control; format: functional; how it was run: as §1
Mus musculus [12] = assay: Analgesic activity in albino mouse assessed as decrease in acetic acid-induced writhing at 0.8 mg/kg, po administered 1 hr prior to acetic acid challenge; format: functional; how it was run: as §1
Mus musculus [13] = assay: Analgesic activity in albino mouse assessed as decrease in acetic acid-induced writhing at 0.4 mg/kg, po administered 1 hr prior to acetic acid challenge; format: functional; how it was run: as §1
Mus musculus [14] = assay: Analgesic activity in albino mouse assessed as decrease in acetic acid-induced writhing at 1 mg/kg, po administered 1 hr prior to acetic acid challenge; format: functional; how it was run: as §1
Mus musculus [15] = assay: Analgesic activity in po dosed albino mouse assessed as decrease in acetic acid-induced writhing administered 1 hr prior to acetic acid challenge; format: functional, organism-based; how it was run: as §1
Mus musculus [16] = assay: Analgesic activity in albino mouse assessed as decrease in acetic acid-induced writhing at 8 mg/kg, po administered 1 hr prior to acetic acid challenge; format: functional; how it was run: as §1
Mus musculus [17] = assay: Analgesic activity in albino mouse assessed as decrease in acetic acid-induced writhing at 2 mg/kg, po administered 1 hr prior to acetic acid challenge; format: functional; how it was run: as §1
Mus musculus [18] = assay: Analgesic activity in albino mouse assessed as decrease in acetic acid-induced writhing at 4 mg/kg, po administered 1 hr prior to acetic acid challenge; format: functional; how it was run: as §1
Mus musculus [19] = assay: Analgesic activity in albino mouse assessed as decrease in acetic acid-induced writhing at 8.68 mg/kg, po administered 1 hr prior to acetic acid challenge relative to control; format: functional; how it was run: as §1
Mus musculus [20] = assay: Analgesic activity in albino mouse assessed as decrease in acetic acid-induced writhing at 11.75 mg/kg, po administered 1 hr prior to acetic acid challenge relative to control; format: functional; how it was run: as §1
Mus musculus [21] = assay: Analgesic activity in albino mouse assessed as decrease in acetic acid-induced writhing at 11.49 mg/kg, po administered 1 hr prior to acetic acid challenge relative to control; format: functional; how it was run: as §1
Mus musculus [22] = assay: Analgesic activity in albino mouse assessed as decrease in acetic acid-induced writhing at 9 mg/kg, po administered 1 hr prior to acetic acid challenge relative to control; format: functional; how it was run: as §1
Mus musculus [23] = assay: Analgesic activity in albino mouse assessed as decrease in acetic acid-induced writhing at 10.24 mg/kg, po administered 1 hr prior to acetic acid challenge relative to control; format: functional; how it was run: as §1
Mus musculus [24] = assay: Analgesic activity in albino mouse assessed as decrease in acetic acid-induced writhing at 8.12 mg/kg, po administered 1 hr prior to acetic acid challenge relative to control; format: functional; how it was run: as §1
Rattus norvegicus [25] = assay: Antiinflammatory activity in po dosed albino rat assessed as inhibition of carrageenan-induced paw edema; format: functional, organism-based
How it was run: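 Adult albino rats of either sex, 120–150 g, groups of 6. Compound suspended in saline with a few drops of tween 80, given by oral stomach tube 1 h before subplantar injection of freshly prepared 1% carrageenan (0.1 ml) in saline into right hind paw. Paw thickness read at 1–4 h; % edema inhibition versus carrageenan control; mean ± SEM, one-way ANOVA with post hoc test.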

Rattus norvegicus [26] = assay: Antiinflammatory activity in albino rat assessed as inhibition of carrageenan-induced paw edema at 15 mg/kg, po; format: functional
How it was run: (§3)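 Rat carrageenan paw edema with oral dosing at 10, 15, 20 and 25 mg/kg, suspended in saline with Tween 80, 1 h before subplantar 0.1 ml 1% carrageenan into the right hind paw. % edema inhibition versus control at each dose; IC50 (mg/kg) derived from these four doses.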

Rattus norvegicus [27] = assay: Antiinflammatory activity in albino rat assessed as inhibition of carrageenan-induced paw edema at 20 mg/kg, po; format: functional; how it was run: as §3
Rattus norvegicus [28] = assay: Antiinflammatory activity in albino rat assessed as inhibition of carrageenan-induced paw edema at 10 mg/kg, po; format: functional; how it was run: as §3
Mus musculus [29] = assay: Analgesic activity in albino mouse assessed as decrease in acetic acid-induced writhing at 7.69 mg/kg, po administered 1 hr prior to acetic acid challenge relative to control; format: functional; how it was run: as §1
Rattus norvegicus [30] = assay: Antiinflammatory activity in albino rat assessed as inhibition of carrageenan-induced paw edema at 25 mg/kg, po; format: functional; how it was run: as §3
Mus musculus [31] = assay: Analgesic activity in albino mouse assessed as decrease in acetic acid-induced writhing at 8.04 mg/kg, po administered 1 hr prior to acetic acid challenge relative to control; format: functional; how it was run: as §1
Mus musculus [32] = assay: Analgesic activity in albino mouse assessed as decrease in acetic acid-induced writhing at 8.36 mg/kg, po administered 1 hr prior to acetic acid challenge relative to control; format: functional; how it was run: as §1
Mus musculus [33] = assay: Analgesic activity in albino mouse assessed as decrease in acetic acid-induced writhing at 8.47 mg/kg, po administered 1 hr prior to acetic acid challenge relative to control; format: functional; how it was run: as §1
Mus musculus [34] = assay: Analgesic activity in albino mouse assessed as decrease in acetic acid-induced writhing at 8.33 mg/kg, po administered 1 hr prior to acetic acid challenge relative to control; format: functional; how it was run: as §1

SMILES	inhibition in vivo at 29 µmol/kg (Rattus norvegicus [2])	relative potency at 29 µmol/kg (Rattus norvegicus [3])	inhibition in vivo at 29 µmol/kg (Rattus norvegicus [4])	inhibition in vivo at 29 µmol/kg (Rattus norvegicus [5])	UI (Rattus norvegicus [6])	inhibition in vivo at 29 µmol/kg (Rattus norvegicus [7])	further results
CCCn1cnc2c(c1=N)C1CCCN1C(=S)N2CC (stereo not given)	15.7%	0.24	6.82%	9.37%	Non-toxic	13.5%	inhibition in vivo at 8.45 mg/kg (Mus musculus [1]): 77.2%
O=C1NC(c2ccccc2)NC2=C1C1CCCN1C(=O)N2c1ccccc1 (stereo not given)	12.4%	0.38	10.6%	11.5%		4.47%	inhibition in vivo at 10.45 mg/kg (Mus musculus [8]): 77.7%
CCCC/N=c1/c(C#N)c2n(c(=O)n1-c1ccccc1)CCC2	24%	0.81	22.4%	19.4%	Non-toxic	11.2%	inhibition in vivo at 8.94 mg/kg (Mus musculus [9]): 88.7%
CCN1C(=S)N2CCCC2c2c1ncn(C)c2=N (stereo not given)	14.1%	0.36	9.93%	11.5%	Non-toxic	11.2%	inhibition in vivo at 7.63 mg/kg (Mus musculus [10]): 97.6%
N#Cc1c2n(c(=O)n(-c3ccccc3)/c1=N\CCO)CCC2	22.3%	1	27.3%	25.9%	Non-toxic	5.6%	inhibition in vivo at 8.59 mg/kg (Mus musculus [11]): 87.8%
N#CC1=C(NCCN)N(c2ccccc2)C(=O)N2CCCC12 (stereo not given)	27.3%	0.61	16.9%	25.9%		15.7%	inhibition in vivo at 0.8 mg/kg (Mus musculus [12]): 81.3%; inhibition in vivo at 0.4 mg/kg (Mus musculus [13]): 49.4%; inhibition in vivo at 1 mg/kg (Mus musculus [14]): 90.6%; IC50 (Mus musculus [15]): 0.402 mg/kg; inhibition in vivo at 8 mg/kg (Mus musculus [16]): 96.4%; inhibition in vivo at 2 mg/kg (Mus musculus [17]): 94.4%; inhibition in vivo at 4 mg/kg (Mus musculus [18]): 96%; inhibition in vivo at 8.68 mg/kg (Mus musculus [19]): 96.3%
O=C1NC(c2ccc([N+](=O)[O-])cc2)NC2=C1C1CCCN1C(=O)N2c1ccccc1 (stereo not given)	14.1%	0.7	19.2%	14.4%		1.1%	inhibition in vivo at 11.75 mg/kg (Mus musculus [20]): 94.6%
N#Cc1c2n(c(=O)n(-c3ccccc3)/c1=N/c1cccc(C(F)(F)F)c1)CCC2	7.44%	0.34	9.31%	8.63%		8.97%	inhibition in vivo at 11.49 mg/kg (Mus musculus [21]): 63.8%
CCO/C=N/C1=C(C#N)C2CCCN2C(=O)N1c1ccccc1 (stereo not given)	9.12%	0.18	4.96%	5.78%	Non-toxic	22.4%	inhibition in vivo at 9 mg/kg (Mus musculus [22]): 69.8%
N#Cc1ccc(/N=c2\c(C#N)c3n(c(=O)n2-c2ccccc2)CCC3)cc1	28.1%	0.86	23.6%	28.1%	Non-toxic	16.9%	inhibition in vivo at 10.24 mg/kg (Mus musculus [23]): 82.9%
O=C1NC(c2ccccc2[N+](=O)[O-])NC2=C1C1CCCN1C(=O)N2c1ccccc1 (stereo not given)	14.1%	0.13	3.73%	8.65%		12.3%	inhibition in vivo at 11.75 mg/kg (Mus musculus [20]): 86.8%
CC/N=c1/c(C#N)c2n(c(=O)n1-c1ccccc1)CCC2	23.1%	1.11	30.4%	24.5%	Non-toxic	7.82%	inhibition in vivo at 8.12 mg/kg (Mus musculus [24]): 74.4%
C/N=c1/c(C#N)c2n(c(=O)n1-c1ccccc1)CCC2	26.5%	1.27	34.8%	30.2%	Non-toxic	19.1%	IC50 (Rattus norvegicus [25]): 17.77 mg/kg; inhibition in vivo at 15 mg/kg (Rattus norvegicus [26]): 43%; inhibition in vivo at 20 mg/kg (Rattus norvegicus [27]): 50.8%; inhibition in vivo at 10 mg/kg (Rattus norvegicus [28]): 36%; inhibition in vivo at 7.69 mg/kg (Mus musculus [29]): 74%; inhibition in vivo at 25 mg/kg (Rattus norvegicus [30]): 62.7%
CCN1C(=S)N2CCCC2c2c1ncn(CC)c2=N (stereo not given)	11.6%	0.36	9.91%	10.8%		11.6%	inhibition in vivo at 8.04 mg/kg (Mus musculus [31]): 75.9%
CCO/C=N/C1=C(C#N)C2CCCN2C(=S)N1CC (stereo not given)	19%	0.75	20.5%	20.9%	Non-toxic	12.3%	inhibition in vivo at 8.12 mg/kg (Mus musculus [24]): 88.1%
N/N=C(/N)C1=C(N)N(c2ccccc2)C(=O)N2CCCC12 (stereo not given)	27.3%	0.84	23%	25.9%		8.97%	inhibition in vivo at 8.36 mg/kg (Mus musculus [32]): 79%
C=CC/N=c1/c(C#N)c2n(c(=O)n1-c1ccccc1)CCC2	19%	0.52	14.3%	23.1%	Non-toxic	2.23%	inhibition in vivo at 8.47 mg/kg (Mus musculus [33]): 81.1%
NC1=C(/C(N)=N\O)C2CCCN2C(=O)N1c1ccccc1 (stereo not given)	14.9%	1	27.3%	21.6%		4.45%	inhibition in vivo at 8.33 mg/kg (Mus musculus [34]): 85.9%
